# HePTP inh: inhibitors of human HePTP phosphatase, primary screen, biochemical, absorbance, leukemia target; inhibition, % at 20 µM; Tyrosine-protein phosphatase non-receptor type 7 (Homo sapiens), P35236; recombinant HePTP phosphatase activity, OD absorbance; 110,000 tested, 0.64% active; AID 521, 2006; in the data active means inhibition above about 50%;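 further: plate controls were vehicle for no effect and reference inhibitor for full effect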
# E coli WT exp: growth inhibitors of wild-type E. coli, primary screen, strain BW25113, expanded library, OD600; OD600 absorbance; growth inhibition, % at 100 µM; 98,000 tested, 0.15% active; AID 710, 2007;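 active means growth inhibition above about 50% at one test dose, limit read from the data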;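 further: growth measured after 20 h incubation at 37 °C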
# PostGolgi yeast: phenotypic screen on post-Golgi transport, primary screen. 98,000 tested, 0.9% active. post-Golgi transport phenotypic cell assay. inhibition, % at 10 µM;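 further: yeast cells grown in 1536-well plates; yeast grown about 18 h at 30C before absorbance read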
# PostGolgi ctrl: growth inhibition of yeast control strain, primary screen, counter-screen for post-Golgi transport modulator project. inhibition, % at 10 µM. efflux-deficient yeast background strain, growth absorbance A615, 16 h. 98,000 tested, 5% active. AID 738, 2007
# PLAP activator: PLAP enzyme activators, biochemical, luminescence, HTS | purified PLAP enzyme, luminescent substrate read-out; hits give high values | activation fold at 20 µM | 96,000 tested, 1.2% active; in the data active means activation fold above about 2
# Target sequence (P05187 whole entry, looked up): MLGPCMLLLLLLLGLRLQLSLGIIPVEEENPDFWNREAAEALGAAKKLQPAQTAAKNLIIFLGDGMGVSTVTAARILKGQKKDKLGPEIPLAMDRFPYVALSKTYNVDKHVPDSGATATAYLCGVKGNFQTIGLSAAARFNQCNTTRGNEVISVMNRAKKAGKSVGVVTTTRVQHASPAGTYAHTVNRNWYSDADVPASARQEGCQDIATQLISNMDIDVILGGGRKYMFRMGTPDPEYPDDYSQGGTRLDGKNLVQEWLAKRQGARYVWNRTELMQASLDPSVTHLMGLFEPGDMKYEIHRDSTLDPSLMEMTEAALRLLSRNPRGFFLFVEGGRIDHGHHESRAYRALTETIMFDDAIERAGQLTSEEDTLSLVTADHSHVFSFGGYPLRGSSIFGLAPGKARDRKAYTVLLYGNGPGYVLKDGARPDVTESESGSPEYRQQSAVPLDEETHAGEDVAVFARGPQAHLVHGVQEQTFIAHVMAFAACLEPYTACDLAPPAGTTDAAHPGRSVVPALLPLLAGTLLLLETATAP
# Ecoli tolC: growth inhibitors of E. coli tolC mutant, primary screen, strain BW25113 ΔtolC::kan, 384-well. OD615. growth inhibition, % at 10 µM (by protocol). 65,000 tested, 2.2% active;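 active means growth inhibition at or above a cutoff equal to the mean over every tested compound plus 3 SD, cut at about 60% in these data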;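 further: growth measured after 20 h incubation at 37 °C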
#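 Doses: one dose of 10 µM final / Material: E. coli BW25113 ΔtolC::kan, tolC deletion mutant strain / Buffer or medium: LB with kanamycin 50 µg/mL / Evaluation: percent growth inhibition / Detection: optical density read at 615 nm / Incubation: 37 °C, 20 h exposure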
# * = called active by the depositor; . = no result given. Rows were chosen to be rich in hits. Some 5.4% of all compounds tested hit in one or more screens of this group. Unless noted, no stated cut-off is given here; in the data, active means inhibition above about 30%; inactive means the rest.
SMILES,HePTP inh,E coli WT exp,PostGolgi yeast,PostGolgi ctrl,PLAP activator,Ecoli tolC
COC(=O)c1[nH]c2ccc(Cl)cc2c1NC(=O)CN1CCc2cc(OC)c(OC)cc2C1,4,-7,4,31*,1.7,33
COc1cccc(C(=O)N/N=C/c2cn[nH]c2-c2ccc(OC)cc2OC)c1,.,2,-10,0,2.2*,.
c1ccc(Nc2nc(-c3ccccn3)cs2)cc1,7,28,7,5,1.4,.
Cc1cc2c3c(c1)C1(C(=O)N3C(C)(C)CC2C)C(C#N)=C(N)Oc2cc(O)ccc21 (stereo not given),2,0,0,17,1.4,68*
COCCOc1cc(Nc2nnc(C(F)(F)F)s2)c(Cl)cc1Cl,.,-6,21,32*,1.3,.
CCOc1ccc(CCn2c(-c3ccco3)nc3ccccc3c2=O)cc1OCC,.,-9,13,21,1.1,.
Oc1c(N=Nc2ccc(I)cc2)sc2ccccc12,2,.,.,.,.,.
Cc1ccccc1Cn1c(Cc2ccccc2)nc2ccccc21,.,-3,-12,34*,1.1,.
COc1ccc(OC)c(S(=O)(=O)NCc2cn3cccc(C)c3n2)c1,.,.,.,.,.,-9
CC(=O)Nc1cccc(-c2nnc(-c3cccc(NC(C)=O)c3)o2)c1,-10,.,.,.,.,.
N#Cc1c(NC(NC(=O)c2ccco2)C(=O)c2ccccc2)sc2c1CCCC2 (stereo not given),13,-3,41*,81*,0.9,65*
CC(=O)c1cc(F)c(N2CCN(C(=O)c3ccccc3Br)CC2)cc1C,-10,.,.,.,.,.
COc1ccc(CCn2nnnc2C(CC(C)C)N2CCN(c3ncccn3)CC2)cc1OC (stereo not given),6,-4,-10,-3,1.4,-1
COc1cccc2sc(Nc3nc(-c4ccccn4)cs3)nc12,-2,-1,98*,87*,1.9,98*
Cc1ccc(Oc2ccc(-c3nc(N)nc(N)n3)cc2)cc1C,.,-5,-2,50*,0.8,.
CS(=O)(=O)N1CCN(c2ccccc2NC(=O)c2cccs2)CC1,7,2,3,3,1,2
CCc1[nH]c(=O)c(C#N)c2c1COC(C)(C)C2,.,3,-4,17,1.1,.
O=Nc1c(O)n(Cc2ccc(Cl)c(Cl)c2)c2ccccc12,.,10,22,59*,1.1,.
CC1=C(C(=O)OCCc2ccccc2)C(c2cccc([N+](=O)[O-])c2)CC(=O)N1 (stereo not given),-9,.,.,.,.,.
COc1ccccc1C(=O)OC(C(=O)c1ccccc1)c1ccccc1 (stereo not given),2,.,.,.,.,.
COc1ccccc1C(=O)NNC(=O)COc1ccccc1Cl,-1,.,.,.,.,.
CC(=O)NC12CC3(C)CC(C)(C1)CC(NC(C)=O)(C3)C2,2,.,.,.,.,.
CC(=O)c1cccc(NC(=O)/C=C/c2ccccc2)c1,-1,.,.,.,.,.
CCCc1ccc(-c2c(C)sc(N)c2C#N)cc1,.,-2,5,43*,0.9,.
O=C(CSCc1ccc(Br)cc1)Nc1ccc(I)cc1,-4,.,.,.,.,.
SMILES,HePTP inh,E coli WT exp,PostGolgi yeast,PostGolgi ctrl,PLAP activator,Ecoli tolC
Cc1cc(C)nc(-n2nc(C)cc2Nc2ccccc2)n1,7,2,5,14,1.5,76*
COc1cc2nc(NCC3CCCO3)n3nc(-c4cccnc4)nc3c2cc1OC (stereo not given),-9,-2,-3,29,2*,16
Cc1cc(C)cc(N2C(=O)NC(=O)/C(=C\c3ccsc3)C2=O)c1,11,.,.,.,.,.
O=C(Nc1nnc(-c2ccccc2Cl)o1)c1ccc(S(=O)(=O)N2CCCCCC2)cc1,-2,-3,8,8,1.9,100*
Cc1ccc2nc(/C(C#N)=C/c3cc(Br)ccc3OCc3ccccc3)[nH]c2c1,-13,.,.,.,.,.
O=C(/C=C/c1ccc(F)cc1)NC(=S)Nc1ccccc1Cl,-2,.,.,.,.,.
CCOc1ccc(C2C=C(c3ccc(C)cc3)Nc3ncnn32)cc1 (stereo not given),-1,-1,6,38*,1.4,30
N#C/C(=C/c1ccc(Sc2nc3ccccc3[nH]2)o1)c1ccccc1F,.,-10,41*,28,1.7,.
Cc1cccnc1NC(=O)c1c(O)c2cccc3c2n(c1=O)CCC3,-8,-3,7,22,0.9,70*
COc1cccc(-c2nc(N3CCCCC3)c3ccccc3n2)c1O,1,.,.,.,.,8
CN1C(=O)/C(=C2\SC(=S)N(C(CCC(=O)O)C(=O)O)C2=O)c2ccccc21 (stereo not given),11,7,-6,1,0.9,-5
